Calls of active or inactive are those of the source. The rule behind the calls is not given here.
How the values were obtained:
[1] = molecular target: T1, Induced myeloid leukemia cell differentiation protein Mcl-1 (Homo sapiens, UniProt Q07820); experiment: Binding affinity to Mcl-1 after 30 mins by florescence polarization assay
Method in brief: (§1)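 Fluorescence polarization binding assay against Mcl-1 and Bcl-2 proteins.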

[2] = molecular target: Apoptosis regulator Bcl-2 (Homo sapiens, UniProt P10415); experiment: Binding affinity to Bcl-2 after 30 mins by florescence polarization assay; method in brief: as §1
MCF7 [3] = experiment: Cytotoxicity against human MCF7 cells by MTT assay; format: functional, cell-based
K562 = experiment: Cytotoxicity against human K562 cells by MTT assay; format: functional, cell-based
MCF7 [4] = experiment: Induction of apoptosis in human MCF7 cells at 10 uM after 12 to 24 hrs by Annexin V-FITC/PI staining based flow cytometry; format: functional, cell-based
MCF7 [5] = experiment: Cytotoxicity against human MCF7 cells transfected with Bax/Bak shRNA assessed as cell viability after 48 hrs by MTT assay; format: functional, cell-based
Method in brief: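 MCF-7 cells transfected with nonspecific shRNA or Bax/Bak shRNA, treated 48 h with graded doses of compound. Viability read by MTT assay.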

HeLa = experiment: Cytotoxicity against human HeLa cells by MTT assay; format: functional, cell-based
SMMC-7721 = experiment: Cytotoxicity against human SMMC7721 cells by MTT assay; format: functional, cell-based
Nucleic Acid = experiment: Induction of DNA damage in Escherichia coli pBR322 at 100 uM after 2 hrs by agarose gel electrophoresis; format: functional
U-937 = experiment: Cytotoxicity against human U937 cells by MTT assay; format: functional, cell-based
MCF7 [6] = experiment: Induction of necrosis in human MCF7 cells at 10 uM after 12 to 24 hrs by Annexin V-FITC/PI staining based flow cytometry; format: functional, cell-based
HEK293 = experiment: Cytotoxicity against human HEK293 cells by MTT assay; format: cell-based
[7] = Cytotoxicity against human NCI-H1688 cells by MTT assay; format: functional, cell-based
[8] = molecular target: T1, Induced myeloid leukemia cell differentiation protein Mcl-1; experiment: Binding affinity to Mcl-1 in ABT737-resistant human Nalm-6 cells assessed as disruption of Mcl-1/Bak at 5 uM after 12 to 24 hrs by coimmunoprecipitation assay; format: cell-based
Method in brief: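 Nalm-6 cells (ABT737-resistant) incubated with 5 μM compound for 12 or 24 h. Total cell lysates immunoprecipitated with anti-Bcl-2 or anti-Mcl-1 antibody. Precipitates and lysates resolved by SDS-PAGE and Western blotted with anti-Bcl-2, anti-Bax, anti-Mcl-1 and anti-Bak antibodies.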

T1 sequence (Q07820 whole entry): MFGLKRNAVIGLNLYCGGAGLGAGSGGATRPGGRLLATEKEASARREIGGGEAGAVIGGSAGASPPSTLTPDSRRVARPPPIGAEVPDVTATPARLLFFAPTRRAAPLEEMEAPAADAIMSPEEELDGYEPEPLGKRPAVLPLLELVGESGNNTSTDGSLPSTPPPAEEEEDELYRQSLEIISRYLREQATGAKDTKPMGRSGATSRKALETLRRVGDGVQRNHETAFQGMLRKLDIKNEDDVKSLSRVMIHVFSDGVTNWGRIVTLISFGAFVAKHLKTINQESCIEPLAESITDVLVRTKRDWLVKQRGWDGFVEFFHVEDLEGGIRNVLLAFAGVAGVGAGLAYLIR
Sequence of Apoptosis regulator Bcl-2 (P10415 whole entry): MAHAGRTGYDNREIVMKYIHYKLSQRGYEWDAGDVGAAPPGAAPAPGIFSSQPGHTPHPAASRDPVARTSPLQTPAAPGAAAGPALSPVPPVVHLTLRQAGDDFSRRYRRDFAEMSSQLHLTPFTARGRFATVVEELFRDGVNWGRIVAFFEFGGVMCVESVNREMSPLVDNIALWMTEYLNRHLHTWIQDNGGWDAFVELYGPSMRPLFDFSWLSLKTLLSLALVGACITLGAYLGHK

Ki [1] [nM] | Ki [2] [nM] | Compound | other results
312 | 420 | O=C1c2ccccc2C(=O)c2cc(O)c(O)cc21 | –
56 | 87 | O=C1c2ccc(Sc3ccc(Br)cc3)cc2C(=O)c2cc(O)c(O)cc21 | –
13 | 24 | CC(C)c1ccc(Sc2ccc3c(c2)C(=O)c2cc(O)c(O)cc2C3=O)cc1 | IC50 (MCF7 [3]): 6120 nM; IC50 (K562): 3250 nM; Activity (MCF7 [4]): Active; Activity (MCF7 [5]): inactive; IC50 (HeLa): 5240 nM; IC50 (SMMC-7721): 6850 nM; Activity (Nucleic Acid): inactive; IC50 (U-937): 4060 nM; Activity (MCF7 [6]): inactive; IC50 (HEK293): 50300 nM; IC50 [7]: 4370 nM; Activity [8]: Active
270 | 583 | O=C1c2ccccc2C(=O)c2c1cc(O)c(O)c2O | –
38 | 44 | Cc1ccc(Sc2ccc3c(c2)C(=O)c2cc(O)c(O)cc2C3=O)cc1 | –

More lines, now with the values behind:

Compound | Ki [1] [nM] | Ki [2] [nM] | other results
O=C1c2ccc(Br)cc2C(=O)c2cc(O)c(O)cc21 | 107 | 132 | –
O=C1c2ccccc2C(=O)c2c1ccc(O)c2O [ATHRAQUINONES A] | 1620 | 1150 | –
O=C1c2ccc(Sc3ccccc3)cc2C(=O)c2cc(O)c(O)cc21 | 53 | 71 | –
O=C1c2ccccc2C(=O)c2c(O)cc(O)cc21 [XANTHOPURPURIN] | 2270 | 1700 | –
